The values below come from ChEMBL document CHEMBL3868617, “Synthesis, COX-1/2 inhibition activities and molecular docking study of isothiazolopyridine derivatives” (Bioorg Med Chem, 2017).

For test [1], the target named is T1, Prostaglandin G/H synthase 2 (Homo sapiens, UniProt P35354).
T1 sequence (P35354 whole entry): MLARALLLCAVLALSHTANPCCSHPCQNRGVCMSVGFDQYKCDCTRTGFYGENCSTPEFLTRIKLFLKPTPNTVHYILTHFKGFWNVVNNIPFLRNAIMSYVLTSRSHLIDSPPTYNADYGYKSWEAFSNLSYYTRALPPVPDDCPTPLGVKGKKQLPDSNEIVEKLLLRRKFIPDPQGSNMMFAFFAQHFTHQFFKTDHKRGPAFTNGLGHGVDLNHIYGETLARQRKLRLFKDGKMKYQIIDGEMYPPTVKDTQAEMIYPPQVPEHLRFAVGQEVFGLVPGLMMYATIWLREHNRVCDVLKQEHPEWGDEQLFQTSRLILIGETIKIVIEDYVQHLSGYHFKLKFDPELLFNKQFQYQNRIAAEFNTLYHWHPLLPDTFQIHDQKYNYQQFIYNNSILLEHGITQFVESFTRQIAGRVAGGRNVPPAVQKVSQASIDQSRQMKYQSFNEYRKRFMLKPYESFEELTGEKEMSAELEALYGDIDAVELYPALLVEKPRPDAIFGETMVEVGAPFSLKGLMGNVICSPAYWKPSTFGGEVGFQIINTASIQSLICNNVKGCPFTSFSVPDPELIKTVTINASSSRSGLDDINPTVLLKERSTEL
Briefly: Inhibition of COX-2 (unknown origin) using arachidonic acid as substrate preincubated for 2 mins followed by substrate addition in presence of TMPD by spectrophotometric analysis relative to control.

Test [2] concerns the target T2, Prostaglandin G/H synthase 1 (Homo sapiens, UniProt P23219). Briefly: Inhibition of COX-1 (unknown origin) using arachidonic acid as substrate preincubated for 2 mins followed by substrate addition in presence of TMPD by spectrophotometric analysis. Further details: concentration or dose not given beside the values. An outline of the steps: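 COX-1 with heme in 0.1 M Tris-HCl pH 8.0; arachidonic acid starts the reaction and the TMPD oxidation rate is read at 590 nm over 2 min.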

Test [3] deals with T2, Prostaglandin G/H synthase 1. Put plainly: Increase in COX-1 (unknown origin) enzyme activity using arachidonic acid as substrate preincubated for 10 mins followed by substrate addition in presence of TMPD by spectrophotometric analysis relative to control. In outline: (§1)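 COX-1 in 0.1 M Tris-HCl pH 8.0 with heme; colorimetric read of TMPD oxidation at 590 nm after arachidonic acid starts the reaction. Activity is taken at 10 min of incubation with compound and given as E/E0 against enzyme with solvent only (methanol, ethanol or DMSO). Triplicates; paired t test.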

Test [4] concerns Mus musculus. Put plainly: Antinociceptive activity in Swiss albino mouse assessed as reduction in phenylbenzoquinone-induced abdominal constrictions at 1.8 to 7.8 mg/kg, ip pretreated for 25 mins followed by phenylbenzoquinone treatment measured after 5 mins by writhing test. It counts as functional, Abdomen. Also noted: scale not given: the % may be the effect or the level left. For orientation: An intraperitoneal irritant provokes the stretching counted in writhing tests.

Test [5] deals with T2, Prostaglandin G/H synthase 1. Put plainly: Inhibition of COX-1 (unknown origin) using arachidonic acid as substrate preincubated for 10 mins followed by substrate addition in presence of TMPD by spectrophotometric analysis relative to control. In outline: as §1

T2 sequence (P23219 whole entry): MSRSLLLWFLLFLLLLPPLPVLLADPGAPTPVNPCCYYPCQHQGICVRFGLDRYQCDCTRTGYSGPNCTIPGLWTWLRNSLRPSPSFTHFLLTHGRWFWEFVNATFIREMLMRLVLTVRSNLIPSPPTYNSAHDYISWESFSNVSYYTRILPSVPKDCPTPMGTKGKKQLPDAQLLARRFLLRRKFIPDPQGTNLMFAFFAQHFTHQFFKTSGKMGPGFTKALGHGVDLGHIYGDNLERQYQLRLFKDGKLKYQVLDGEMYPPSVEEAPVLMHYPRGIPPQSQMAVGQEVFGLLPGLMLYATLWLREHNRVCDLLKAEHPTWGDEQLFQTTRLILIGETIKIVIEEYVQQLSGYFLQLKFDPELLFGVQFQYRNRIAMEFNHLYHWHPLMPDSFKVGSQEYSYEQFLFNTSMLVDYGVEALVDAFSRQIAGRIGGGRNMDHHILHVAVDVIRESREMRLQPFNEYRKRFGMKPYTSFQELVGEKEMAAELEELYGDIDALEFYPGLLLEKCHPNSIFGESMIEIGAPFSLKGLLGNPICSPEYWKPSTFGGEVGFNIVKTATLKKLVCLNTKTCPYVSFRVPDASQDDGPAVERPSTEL

Consider `Cc1cc(C)c2c(OC(C)C(=O)O)nsc2n1` (stereo unspecified), for which the values for the IC50 in test [1] (read-out: IC50) and in test [2] (read-out: IC50) were 327 µM and 229 µM, respectively. Further, in test [2], the inhibition fell in the range of 25 to 40%.
`CN1C(C(=O)Nc2ccccn2)=C(O)c2ccccc2S1(=O)=O`: in test [3], the Activity turned out to be 11%.
For `Cc1cc(C)c2c(=O)n(CCCC(=O)N3CCN(c4cccc(Cl)c4)CC3)sc2n1`, the IC50 in test [2] (read-out: IC50) was determined as 722 µM.
Turning to `Cc1cc(C)c2c(=O)n(CCC(=O)N3CCN(c4cccc(Cl)c4)CC3)sc2n1`, the IC50 stood at 388 µM in test [1] (read-out: IC50) and 242 µM in test [2] (read-out: IC50).
On to `Cc1cc(C)c2c(OCCCC(=O)N3CCN(c4ccccc4)CC3)nsc2n1`, for which, in test [2] (read-out: pIC50 (converted)), the IC50 was 1550 µM. The Activity in test [3] was in the range of 3 to 7%.
Consider `Cc1cc(C)c2c(=O)n(CN3CCN(c4ccccc4F)CC3)sc2n1`, for which the figures for the IC50 in test [1] (read-out: pIC50 (converted)), in test [2] (read-out: IC50) and in test [2] (read-out: pIC50 (converted)) were 1260 µM, 156 µM and 141 µM, respectively. Besides, the results for the inhibition in test [2] and in test [5] were 25 to 40% and 18 to 30%, respectively. Also, the Activity in test [4] was greater than 50%.
As to `Cc1cc(C)c2c(=O)n(CN(C)CCNc3ccccc3)sc2n1`, the IC50 in test [1] (read-out: IC50) was 494 µM; in test [1] (read-out: pIC50 (converted)) it was 5250 µM; in test [2] (read-out: IC50) it was 219 µM. For the same compound, in test [4], the Activity is recorded as greater than 50%. The inhibition in test [5] fell in the range of 18 to 30%.
Consider `COc1cc2c(cc1OC)CN(C(=O)CCn1sc3nc(C)cc(C)c3c1=O)CC2`, for which the IC50 in test [1] (read-out: IC50) is 303 µM; in test [1] (read-out: pIC50 (converted)) it was 288 µM; in test [2] (read-out: IC50), 497 µM.
On to `Cc1cc(C)c2c(OCCCC(=O)O)nsc2n1`, for which the figures for the IC50 in test [1] (read-out: IC50), in test [1] (read-out: pIC50 (converted)) and in test [2] (read-out: IC50) were 269 µM, 245 µM and 248 µM, respectively. For the same compound, the inhibition in test [2] lay within 25 to 40%.
Turning to `Cc1cc(C)c2c(=O)n(CN3CCN(C4CCCCC4)CC3)sc2n1`, the IC50 in test [1] (read-out: IC50) is 359 µM; in test [2] (read-out: pIC50 (converted)) it was 372 to 661 µM. Also, the Activity in test [4] is greater than 50%; in test [3], 3 to 7%.
Consider `Cc1cc(C)c2c(=O)n(CCCC(=O)N3CCN(c4ccccc4)CC3)sc2n1`, for which the IC50 amounted to 459 µM in test [1] (read-out: IC50) and 349 µM in test [2] (read-out: IC50).
As for `Cc1cc(C)c2c(=O)n(CCC(=O)N3CCN(c4ccccc4)CC3)sc2n1`, the IC50 in test [1] (read-out: IC50) was 368 µM; in test [2] (read-out: IC50), 207 µM. Besides, the inhibition in test [2] was 25 to 40%; in test [5] it was 18 to 30%.
`Cc1cc(C)c2c(=O)n(CC(=O)N3CCN(c4cccc(Cl)c4)CC3)sc2n1`: the IC50 in test [1] (read-out: IC50) stood at 605 µM; in test [2] (read-out: IC50), 375 µM.
As for `Cc1cc(C)c2c(=O)n(CCCC(=O)O)sc2n1`, the IC50 in test [1] (read-out: IC50) turned out to be 302 µM; in test [2] (read-out: IC50) it was 235 µM. In addition, the inhibition in test [2] was in the range of 25 to 40%.
Turning to `O=C(CCn1sc2ccccc2c1=O)N1CCN(c2cccc(Cl)c2)CC1`, the IC50 was 130 µM in test [1] (read-out: IC50), 331 µM in test [2] (read-out: IC50) and 302 µM in test [2] (read-out: pIC50 (converted)).
Take `Cc1cc(C)c2c(=O)n(CCCN3CCN(c4cccc(Cl)c4)CC3)sc2n1`: the results for the IC50 in test [2] (read-out: IC50) and in test [2] (read-out: pIC50 (converted)) were 816 µM and 513 to 525 µM, respectively. In addition, the Activity in test [4] is on record as greater than 50%.
Consider `Cc1cc(C)c2c(OCCCC(=O)N3CCN(c4cccc(Cl)c4)CC3)nsc2n1`, for which the IC50 in test [1] (read-out: pIC50 (converted)) is 4570 µM; in test [2] (read-out: IC50), 818 µM; in test [2] (read-out: pIC50 (converted)) it was 380 µM.
In the case of `CCC(C(=O)N1CCN(c2ccccc2)CC1)n1sc2nc(C)cc(C)c2c1=O` (stereo unspecified), the IC50 is 344 µM in test [1] (read-out: IC50), 154 µM in test [2] (read-out: IC50) and 138 µM in test [2] (read-out: pIC50 (converted)). The inhibition in test [2] is 25 to 40%; in test [5], 18 to 30%.

One may read the inhibition as the drop in the measured response relative to a control, in per cent.
